Our source for the inhibition zone (IZ) and CFU values is ChEMBL document CHEMBL1145465, “PhoU is a persistence switch involved in persister formation and tolerance to multiple antibiotics and stresses in Escherichia coli” (2007).

Each structure is given as a SMILES string.

Holding throughout (assay type): functional
Experiment [1] deals with Escherichia coli. Put plainly: Antibacterial activity against Escherichia coli K12 mutant JHU313 containing plasmid vector at 6 ug/ml after 48 hrs by disc diffusion method. An outline of the steps:
(§1)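 Kirby-Bauer paper-disc assay: log-phase E. coli (10⁸ bacteria) grown in LB broth, spread on LB agar for confluent growth; 7 mm nitrocellulose discs soaked with antibiotic solution at the listed concentration (μg/ml) placed on surface; incubated 37°C for 48 h; diameter of growth-inhibition zone measured in mm. Strain is the phoU transposon mutant transformed by electroporation with empty vector control.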
For orientation: Agar diffusion results depend on both activity and mobility in agar.

Experiment [2] deals with Escherichia coli. Description: Antibacterial activity against Escherichia coli K12 mutant JHU313 containing plasmid vector at 1.5 ug/ml after 48 hrs by disc diffusion method. In outline: (§2)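 Kirby-Bauer disc assay: log-phase LB culture was spread on LB agar for confluent growth. 7-mm nitrocellulose discs were soaked in antibiotic at the listed concentration and placed on the agar. After 48 h at 37°C, the diameter of the inhibition zone was measured in mm.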

The subject of experiment [3] is Escherichia coli. Description: Antibacterial activity against Escherichia coli K12 containing PhoU mutant assessed as cell count in stationary phase at 100 ug/ml after 5 hrs. In outline:
(§3)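 Log-phase or stationary-phase cultures were exposed to ampicillin (100 μg/ml) or norfloxacin (3 μg/ml) in MOPS minimal medium, pH 5.0, at 37°C without shaking, for 5 h to 10 days. Aliquots were saline-washed and plated on LB for CFU/ml.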

Experiment [4] concerns Escherichia coli. Put plainly: Antibacterial activity against Escherichia coli K12 containing deletion deltaphoU mutant assessed as cell count in stationary phase at 100 ug/ml after 5 hrs. An outline of the steps: (§4)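 Wild-type W3110-derived deletion mutants were made by the Datsenko–Wanner method. Log-phase or stationary-phase cultures were exposed to ampicillin 100 μg/ml in MOPS minimal medium at pH 5.0, at 37°C without shaking. Aliquots were taken at set times, washed in saline and plated on LB for viable CFU/ml.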

Experiment [5] relates to Escherichia coli. Description: Antibacterial activity against Escherichia coli K12 PhoU wild type W3110 assessed as cell count in stationary phase at 100 ug/ml after 1 day. An outline of the steps:
(§5)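 Log-phase or stationary-phase cultures exposed to ampicillin 100 μg/ml in MOPS minimal medium (pH 5.0) at 37°C without shaking, for 5 h up to 10 days. Aliquots were taken at each time point, washed in saline and plated on LB plates for viable CFU/ml.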

Experiment [6] relates to Escherichia coli. Put plainly: Antibacterial activity against Escherichia coli K12 containing deletion deltaphoR mutant assessed as cell count in stationary phase at 100 ug/ml after 24 hrs. In outline:
as §4

The test system of experiment [7] is Escherichia coli. Description: Antibacterial activity against Escherichia coli K12 containing deletion deltaphoBR mutant assessed as cell count in log phase at 100 ug/ml after 24 hrs. In outline:
(§6)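 Deletion mutants were made by the Datsenko–Wanner method. Log-phase or stationary-phase cultures were exposed to ampicillin at 100 μg/ml. CFU/ml was determined at the start and after 5, 24 and 72 h of exposure.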

The test system of experiment [8] is Escherichia coli. Put plainly: Antibacterial activity against Escherichia coli K12 containing deletion deltaphoBR mutant assessed as cell count in stationary phase at 100 ug/ml after 24 hrs. In outline: as §6
Experiment [9] deals with Escherichia coli. Put plainly: Antibacterial activity against Escherichia coli K12 containing deletion deltahipA mutant assessed as cell count in log phase at 100 ug/ml after 24 hrs. An outline of the steps:
as §6

The subject of experiment [10] is Escherichia coli. Description: Antibacterial activity against Escherichia coli K12 mutant JHU313 containing plasmid vector at 25 ug/ml after 48 hrs by disc diffusion method. An outline of the steps:
as §1

Experiment [11] has as its system Escherichia coli. Description: Antibacterial activity against Escherichia coli K12 PhoU wild type W3110 assessed as cell count in stationary phase at 100 ug/ml after 1 week. In outline:
as §5

Experiment [12] deals with Escherichia coli. Put plainly: Antibacterial activity against Escherichia coli K12 containing deletion deltaphoB mutant assessed as cell count in log phase at 100 ug/ml after 5 hrs. In outline: as §6
Experiment [13] relates to Escherichia coli. Description: Antibacterial activity against Escherichia coli K12 containing deletion deltaphoBR mutant assessed as cell count in log phase at 100 ug/ml after 5 hrs. In outline:
as §6

The test system of experiment [14] is Escherichia coli. Description: Antibacterial activity against Escherichia coli K12 containing deletion deltaphoBR mutant assessed as cell count in stationary phase at 100 ug/ml after 5 hrs. An outline of the steps:
as §6

The subject of experiment [15] is Escherichia coli. Description: Antibacterial activity against Escherichia coli K12 containing deletion deltaphoB mutant assessed as cell count in log phase at 100 ug/ml after 24 hrs. In outline:
as §6

Experiment [16] relates to Escherichia coli. Put plainly: Antibacterial activity against Escherichia coli K12 containing deletion deltaphoU mutant assessed as cell count in stationary phase at 3 ug/ml after 1 day. In outline:
(§7)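 Log-phase or stationary-phase cultures of the ΔphoU deletion mutant (Datsenko–Wanner construction) were exposed to norfloxacin 3 μg/ml in MOPS minimal medium, pH 5.0, at 37°C without shaking, for up to 10 days. Sampled aliquots were washed in saline and plated on LB agar for CFU/ml.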

The subject of experiment [17] is Escherichia coli. Description: Antibacterial activity against Escherichia coli K12 PhoU wild type W3110 assessed as cell count in stationary phase at 3 ug/ml after 3 days. An outline of the steps: as §3
For experiment [18], the system named is Escherichia coli. Description: Antibacterial activity against Escherichia coli K12 containing PhoU mutant assessed as cell count in log phase at 3 ug/ml after 3 days. In outline: as §3
The test system of experiment [19] is Escherichia coli. Description: Antibacterial activity against Escherichia coli K12 containing PhoU mutant assessed as cell count in stationary phase at 3 ug/ml after 3 days. An outline of the steps: as §3
Experiment [20] has as its system Escherichia coli. Description: Antibacterial activity against Escherichia coli K12 containing deletion deltaphoU mutant assessed as cell count in log phase at 3 ug/ml after 3 days. In outline: as §7
In experiment [21] the test system is Escherichia coli. Put plainly: Antibacterial activity against Escherichia coli K12 mutant JHU313 at 2 ug/ml after 48 hrs by disc diffusion method. In outline:
as §2

The subject of experiment [22] is Escherichia coli. Put plainly: Antibacterial activity against Escherichia coli K12 containing PhoU mutant assessed as cell count in log phase at 3 ug/ml after 1 week. In outline: as §3
Experiment [23] has as its system Escherichia coli. Put plainly: Antibacterial activity against Escherichia coli K12 containing deletion deltaphoU mutant assessed as cell count in log phase at 3 ug/ml after 1 week. An outline of the steps:
as §7

In experiment [24] the test system is Escherichia coli. Description: Antibacterial activity against Escherichia coli K12 PhoU wild type W3110 at 0.1 ug/ml after 48 hrs by disc diffusion method. An outline of the steps: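 Kirby-Bauer disc assay. Log-phase LB culture (10⁸ bacteria) was spread for confluent growth on LB agar. 7 mm nitrocellulose discs soaked in antibiotic at the listed concentrations were laid on the agar. Inhibition zone diameter (mm) was measured after 48 h at 37°C.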

Experiment [25] deals with Escherichia coli. Put plainly: Antibacterial activity against Escherichia coli K12 mutant JHU313 at 0.1 ug/ml after 48 hrs by disc diffusion method. In outline: as §2
Experiment [26] concerns Escherichia coli. Put plainly: Antibacterial activity against Escherichia coli K12 mutant JHU313 containing plasmid PhoU at 0.1 ug/ml after 48 hrs by disc diffusion method. In outline: as §2
The subject of experiment [27] is Escherichia coli. Put plainly: Antibacterial activity against Escherichia coli K12 containing PhoU mutant assessed as cell count in log phase at 3 ug/ml after 5 hrs. In outline:
as §3

The test system of experiment [28] is Escherichia coli. Put plainly: Antibacterial activity against Escherichia coli K12 PhoU wild type W3110 assessed as cell count in log phase at 3 ug/ml after 1 day. In outline:
as §3

Experiment [29] concerns Escherichia coli. Description: Antibacterial activity against Escherichia coli K12 containing deletion deltaphoU mutant assessed as cell count in stationary phase at 3 ug/ml after 1 week. In outline:
as §7

Experiment [30] deals with Escherichia coli. Put plainly: Antibacterial activity against Escherichia coli K12 containing PhoU mutant assessed as cell count in log phase at 3 ug/ml after 10 days. An outline of the steps:
as §3

Experiment [31] deals with Escherichia coli. Description: Antibacterial activity against Escherichia coli K12 containing deletion deltaphoU mutant assessed as cell count in stationary phase at 3 ug/ml after 10 days. In outline:
as §7

Take `CC1(C)S[C@@H]2[C@H](NC(=O)[C@H](N)c3ccccc3)C(=O)N2[C@H]1C(=O)O` [AMPICILLIN]: the figures for the inhibition zone (IZ) in experiment [1], in [2] and in [10] were 34 mm, 27 mm and 40 mm, respectively. Also, the CFU in experiment [3] is 2 10^8/ml; in experiment [4], 2 10^8/ml; in experiment [5], 2 10^9/ml; in experiment [6], 1.5 10^9/ml; in [7], 2 10^3/ml; in [8] it was 1.7 10^9/ml. Further, the CFU is reported as 1 10^3/ml in experiment [9]; 5 10^6/ml in experiment [11]; 6 10^3/ml in [12]; 7 10^3/ml in experiment [13]; 3 10^9/ml in [14]; 1 10^2/ml in experiment [15].
Consider `CCn1cc(C(=O)O)c(=O)c2cc(F)c(N3CCNCC3)cc21` [NORFLOXACIN], for which the CFU in experiment [16] was 2 10^8/ml; in experiment [17], 1 10^8/ml; in experiment [18] it was 0 mL⁻¹; in experiment [19] it was 2 10^5/ml; in [20], 0 mL⁻¹; in [22], 0 mL⁻¹. Further, the CFU in experiment [23] was 0 mL⁻¹; in experiment [27], 2 10^7/ml; in experiment [28] it was 4 10^6/ml; in experiment [29], 0 mL⁻¹; in [30] it was 0 mL⁻¹; in experiment [31], 0 mL⁻¹. Moreover, the inhibition zone (IZ) in experiment [21] was 34 mm; in experiment [24] it was 24 mm; in [25], 28 mm; in [26] it was 27 mm.
